Tests used:
MCF7 = assay: Cytotoxicity against human MCF7 cells assessed as growth inhibition measured after 72 hrs by MTT assay; format: functional; conditions: MCF7, 72 h
Procedure, shortened: (§1)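 Cells in log phase were seeded in duplicate at 2500–4000 cells/well in supplemented DMEM (37 °C, 5% CO2). Drug from a 40 mM DMSO stock was added on day 0, 24 h post-plating. Read-out was MTT absorbance at 540 nm after 72 h.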

[1] = Cytotoxicity against human BE(2)-C cells assessed as growth inhibition measured after 72 hrs by MTT assay; format: functional; procedure, shortened: as §1
DU-145 = assay: Cytotoxicity against human DU145 cells assessed as growth inhibition measured after 72 hrs by MTT assay; format: functional; conditions: DU-145, 72 h; procedure, shortened: as §1
A-431 = assay: Cytotoxicity against human A431 cells assessed as growth inhibition measured after 72 hrs by MTT assay; format: functional; conditions: A-431, 72 h; procedure, shortened: as §1
HT-29 = assay: Cytotoxicity against human HT-29 cells assessed as growth inhibition measured after 72 hrs by MTT assay; format: functional; conditions: HT-29, 72 h; procedure, shortened: as §1
[2] = Cytotoxicity against human SJ-G2 cells assessed as growth inhibition measured after 72 hrs by MTT assay; format: functional; conditions: SJ-G2, 72 h; procedure, shortened: as §1
[3] = Cytotoxicity against mouse SMA cells assessed as growth inhibition measured after 72 hrs by MTT assay
SW480 = assay: Cytotoxicity against human SW480 cells assessed as growth inhibition measured after 72 hrs by MTT assay; format: functional; conditions: SW480, 72 h; procedure, shortened: as §1
A2780 = assay: Cytotoxicity against human A2780 cells assessed as growth inhibition measured after 72 hrs by MTT assay; format: functional; conditions: A2780, 72 h; procedure, shortened: as §1
[4] = Cytotoxicity against human H460 cells assessed as growth inhibition measured after 72 hrs by MTT assay; format: functional; conditions: NCI-H460, 72 h; procedure, shortened: as §1
[5] = Cytotoxicity against human MIA cells assessed as growth inhibition measured after 72 hrs by MTT assay; format: functional; procedure, shortened: as §1

Structure (SMILES) | GI50 (MCF7) | GI50 [1] | GI50 (DU-145) | GI50 (A-431) | GI50 (HT-29) | GI50 [2] | GI50 [3] | GI50 (SW480) | GI50 (A2780) | GI50 [4] | GI50 [5]
COc1ccc(CNC(=O)/C(C#N)=C/c2cccc3ccccc23)cc1 | 16 µM | 14 µM | 16 µM | 15 µM | 13 µM | 15 µM | 15 µM | 14 µM | 16 µM | 15 µM | 15 µM
N#C/C(=C\c1ccco1)C(=O)NCc1ccc(Cl)c(Cl)c1 | 20 µM | > 50 µM | 24 µM | > 50 µM | 20 µM | > 50 µM | 38 µM | > 50 µM | > 50 µM | > 50 µM | > 50 µM
COc1ccc(CNC(=O)/C(C#N)=C/c2ccc(C)o2)cc1 | 21 µM | 21 µM | 39 µM | 58 µM | 92 µM | 75 µM | 69 µM | 29 µM | 60 µM | > 100 µM | 51 µM
COc1ccc(CNC(=O)/C(C#N)=C/c2ccc[nH]2)cc1 | 34 µM | 47 µM | > 50 µM | > 50 µM | > 50 µM | > 50 µM | > 50 µM | > 50 µM | > 50 µM | > 50 µM | > 50 µM
COc1ccc(CNC(=O)/C(C#N)=C/c2cc(Br)co2)cc1 | 20 µM | 36 µM | 61 µM | 14 µM | 36 µM | 23 µM | > 100 µM | > 100 µM | 28 µM | > 100 µM | 65 µM
N#C/C(=C\c1c(F)c(F)c(F)c(F)c1F)C(=O)c1c[nH]c2ccccc12 | 13 µM | 10 µM | 30 µM | 19 µM | 18 µM | 14 µM | 20 µM | 18 µM | 11 µM | 35 µM | 21 µM
N#C/C(=C\c1cccc2ccccc12)C(=O)NCc1ccc(Cl)c(Cl)c1 | 8 µM | 7 µM | 12 µM | 8 µM | 7 µM | 13 µM | 7 µM | 11 µM | 7 µM | 7 µM | 8 µM
COc1ccc(CNC(=O)/C(C#N)=C/c2ccc(Cl)o2)cc1 | 9 µM | 11 µM | 12 µM | 9 µM | 9 µM | 13 µM | 14 µM | 13 µM | 9 µM | 15 µM | 15 µM
COc1ccc(CNC(=O)/C(C#N)=C/c2ccc(Br)o2)cc1 | 11 µM | 13 µM | 12 µM | 9 µM | 10 µM | 13 µM | 14 µM | 14 µM | 12 µM | 16 µM | 16 µM
COc1ccc(/C=C(\C#N)C(=O)NCc2ccc(Cl)c(Cl)c2)cc1 | 45 µM | 93 µM | 70 µM | 90 µM | > 100 µM | > 100 µM | > 100 µM | 95 µM | 86 µM | > 100 µM | 79 µM
COc1ccc(CNC(=O)/C(C#N)=C/c2ccc(Cl)cc2)cc1 | 11 µM | 12 µM | 7 µM | 6 µM | 7 µM | 11 µM | 17 µM | 10 µM | 7 µM | 14 µM | 16 µM
COc1ccc(CNC(=O)/C(C#N)=C/c2ccc(C)cc2)cc1 | 36 µM | 35 µM | 34 µM | 26 µM | 36 µM | 39 µM | 42 µM | 34 µM | 33 µM | 41 µM | 38 µM
N#C/C(=C\c1c(F)c(F)c(F)c(F)c1F)C(=O)c1ccc[nH]1 | 23 µM | 14 µM | > 100 µM | 64 µM | 224 µM | 23 µM | > 100 µM | > 100 µM | 64 µM | 31 µM | 25 µM
COc1ccc(CNC(=O)/C(C#N)=C/c2ccoc2)cc1 | 7 µM | 7 µM | 7 µM | 5 µM | 6 µM | 8 µM | 7 µM | 8 µM | 6 µM | 8 µM | 8 µM
COc1ccc(CNC(=O)/C(C#N)=C/c2ccc(-c3ccccc3)o2)cc1 | 3 µM | > 100 µM | > 100 µM | > 100 µM | 56 µM | > 100 µM | > 100 µM | > 100 µM | > 100 µM | > 100 µM | > 100 µM
COc1ccc(CNC(=O)/C(C#N)=C/c2ccc3ccccc3c2)cc1 | 33 µM | 42 µM | 80 µM | 37 µM | 54 µM | 40 µM | 43 µM | 41 µM | 40 µM | > 100 µM | 49 µM
N#C/C(=C\c1ccc([N+](=O)[O-])cc1)C(=O)c1c[nH]c2ccccc12 | 35 µM | 40 µM | 59 µM | 46 µM | 41 µM | 37 µM | 60 µM | 42 µM | 48 µM | 47 µM | 46 µM
COc1ccc(CNC(=O)/C(C#N)=C/c2ccccc2)cc1 | 18 µM | 15 µM | 13 µM | 9 µM | 9 µM | 17 µM | 16 µM | 14 µM | 9 µM | 18 µM | 24 µM
N#C/C(=C\c1ccc2ccccc2c1)C(=O)NCc1ccc(Cl)c(Cl)c1 | 29 µM | 40 µM | 77 µM | 50 µM | 44 µM | 49 µM | 64 µM | 50 µM | 44 µM | > 100 µM | 44 µM
N#C/C(=C\c1ccc(Cl)cc1)C(=O)NCc1ccc(Cl)c(Cl)c1 | 21 µM | 31 µM | 30 µM | 30 µM | 33 µM | 30 µM | 33 µM | 30 µM | 32 µM | 33 µM | 31 µM
N#C/C(=C\c1ccccc1)C(=O)NCc1ccc(Cl)c(Cl)c1 | 29 µM | 32 µM | 71 µM | 43 µM | 70 µM | 43 µM | 43 µM | 49 µM | 49 µM | 61 µM | 47 µM
N#C/C(=C\c1c[nH]c2ccccc12)C(=O)c1c[nH]c2ccccc12 | 11 µM | 12 µM | 17 µM | 7.6 µM | 6 µM | 13 µM | 15 µM | 8.3 µM | 9.3 µM | 7.6 µM | 14 µM
COc1ccc(CNC(=O)/C(C#N)=C/c2ccco2)cc1 | 27 µM | 24 µM | 29 µM | 16 µM | 22 µM | 31 µM | 33 µM | 31 µM | 24 µM | 32 µM | 34 µM
N#C/C(=C\c1ccc[nH]1)C(=O)NCc1ccc(Cl)c(Cl)c1 | 6 µM | 43 µM | > 50 µM | > 50 µM | 85 µM | > 50 µM | > 50 µM | > 50 µM | > 50 µM | > 50 µM | > 50 µM
